Results as given in ChEMBL document CHEMBL6115053, “Optimization and Characterization of N-Acetamide Indoles as Antimalarials That Target PfATP4” (J Med Chem, 2025).
In brackets after ≈: the same amount, converted by molar mass. Activity calls are given as the source filed them. No cut-off for these calls is given here.

Key:
[1] = tested on: Plasmodium falciparum; experiment: Antiplasmodial activity against wild type Plasmodium falciparum 3D7 incubated for 48 hrs; format: functional, organism-based; conditions: 3D7, 48 h
[2] = tested on: Plasmodium falciparum; experiment: Antiplasmodial activity against multidrug resistant Plasmodium falciparum W2mef incubated for 48 hrs by SYBR staining based fluorometer assay; format: functional, organism-based
[3] = tested on: Plasmodium falciparum; experiment: Antiplasmodial activity against multidrug resistant Plasmodium falciparum 7G8 incubated for 48 hrs by SYBR staining based fluorometer assay; format: functional, organism-based; conditions: 7G8, 48 h
[4] = tested on: Plasmodium falciparum; experiment: Antiplasmodial activity against asexual Plasmodium falciparum 3D7 infected in human […] cells assessed as reduction in parasite growth measured for 72 hrs by LDH assay; format: functional, organism-based; conditions: 3D7, 72 h
[5] = Metabolic stability in human liver microsome assessed as intrinsic clearance; format: ADME; conditions: microsomes
[6] = Lipophilicity, logD of compound at pH 7.4 by shake-flask method; format: physicochemical; conditions: buffer
[7] = tested on: Plasmodium falciparum; experiment: Antiplasmodial activity against Plasmodium falciparum 3D7 infected in RBC assessed as reduction in deoxycytidine monophosphate level at 5 nM incubated for 5 hrs by LC-MS analysis; format: functional, organism-based
[8] = tested on: Plasmodium falciparum; experiment: Antiplasmodial activity against multidrug resistant Plasmodium falciparum Cam3.1 incubated for 48 hrs by SYBR staining based fluorometer assay; format: functional, organism-based; conditions: Cam3.1, 48 h
[9] = tested on: Plasmodium falciparum; experiment: Antimalarial activity against Plasmodium falciparum NF54 infected assessed as inhibition of male gamete formation incubated for 48 hrs by automated bright field microscopic analysis; format: functional, organism-based; conditions: NF54, 48 h
[10] = tested on: HepG2; experiment: Cytotoxicity against human HepG2 cells assessed as inhibition of cell growth incubated for 48 hrs by celltiterglo assay; format: toxicity, cell-based; conditions: hepg2, 48 h
[11] = tested on: Plasmodium falciparum; experiment: Antiplasmodial activity against Plasmodium falciparum 3D7 infected in RBC assessed as reduction in deoxythymidine diphosphate level at 5 nM incubated for 5 hrs by LC-MS analysis; format: functional, organism-based
[12] = Metabolic stability in rat hepatocyte […] assessed as intrinsic clearance measured per 10^6 cells; format: ADME, cell-based; conditions: hepatocytes
[13] = Aqueous solubility in PBS buffer at pH 7.4; format: physicochemical
[14] = tested on: Plasmodium falciparum; experiment: Antiplasmodial activity against Plasmodium falciparum 3D7 infected in RBC assessed as reduction in deoxythymidine triphosphate level at 5 nM incubated for 5 hrs by LC-MS analysis; format: functional, organism-based
[15] = tested on: Plasmodium knowlesi; experiment: Antiplasmodial activity against wild type Plasmodium knowlesi YH1 incubated for 30 hrs by SYBR staining based flow cytometry assay; format: functional, organism-based; conditions: YH1, 30 h
[16] = tested on: Plasmodium falciparum; experiment: Antiplasmodial activity against Plasmodium falciparum 3D7 infected in RBC assessed as reduction in pyrimidine-deoxyribonucleotides level at 5 nM incubated for 5 hrs by LC-MS analysis; format: functional, organism-based
[17] = tested on: Plasmodium falciparum; experiment: Antimalarial activity against Plasmodium falciparum NF54 infected assessed as inhibition of female gamete formation incubated for 48 hrs by automated bright field microscopic analysis; format: functional, organism-based; conditions: NF54, 48 h
[18] = tested on: Plasmodium falciparum; experiment: Antiplasmodial activity against Plasmodium falciparum 3D7 infected in RBC assessed as reduction in nucleotide level at 5 nM incubated for 5 hrs by LC-MS analysis; format: functional, organism-based
[19] = tested on: Plasmodium falciparum; experiment: Antiplasmodial activity against multi-drug resistant Plasmodium falciparum Dd2; format: functional, organism-based
[20] = Metabolic stability in mouse liver microsome assessed as intrinsic clearance; format: ADME; conditions: microsomes
[21] = tested on: Plasmodium falciparum; experiment: Antiplasmodial activity against N-(2,6-difluorophenyl)-2-(6-(5-methyl-1,3,4-oxadiazol-2-yl)-1H-indol-1-yl)acetamide-resistant Plasmodium falciparum Dd2 harbouring ATP4 genome with 2.8 fold CNV; format: functional, organism-based
[22] = tested on: Plasmodium falciparum; experiment: Antiplasmodial activity against N-(2,6-difluorophenyl)-2-(6-(5-methyl-1,3,4-oxadiazol-2-yl)-1H-indol-1-yl)acetamide-resistant Plasmodium falciparum Dd2 harboring plasmodium falciparum ATP4 F156L mutant; format: functional, organism-based
[23] = tested on: Plasmodium falciparum; experiment: Antiplasmodial activity against Plasmodium falciparum 3D7; format: functional, organism-based
[24] = tested on: Plasmodium falciparum; experiment: Antiplasmodial activity against N-(2,6-difluorophenyl)-2-(6-(5-methyl-1,3,4-oxadiazol-2-yl)-1H-indol-1-yl)acetamide-resistant Plasmodium falciparum Dd2 harboring plasmodium falciparum ATP4 D425E mutant; format: functional, organism-based
[25] = tested on: Plasmodium falciparum; experiment: Antiplasmodial activity against multidrug-resistant Plasmodium falciparum Dd2 harboring plasmodium falciparum ATP4 G358S mutant; format: functional, organism-based
[26] = tested on: Plasmodium falciparum; experiment: Antiplasmodial activity against multidrug-resistant Plasmodium falciparum Dd2 harboring plasmodium falciparum ATP4 I398F/P990R/D1247Y mutant; format: functional, organism-based
[27] = target: T1, P-type sodium-transporting ATPase4 (Plasmodium falciparum (isolate 3D7), UniProt A0A143ZZK9); experiment: Inhibition of Plasmodium falciparum 3D7 ATP4 assessed as increase in Na+ concentration in parasite cytosol measured for 60 mins; format: subcellular
T1 sequence (A0A143ZZK9 whole entry): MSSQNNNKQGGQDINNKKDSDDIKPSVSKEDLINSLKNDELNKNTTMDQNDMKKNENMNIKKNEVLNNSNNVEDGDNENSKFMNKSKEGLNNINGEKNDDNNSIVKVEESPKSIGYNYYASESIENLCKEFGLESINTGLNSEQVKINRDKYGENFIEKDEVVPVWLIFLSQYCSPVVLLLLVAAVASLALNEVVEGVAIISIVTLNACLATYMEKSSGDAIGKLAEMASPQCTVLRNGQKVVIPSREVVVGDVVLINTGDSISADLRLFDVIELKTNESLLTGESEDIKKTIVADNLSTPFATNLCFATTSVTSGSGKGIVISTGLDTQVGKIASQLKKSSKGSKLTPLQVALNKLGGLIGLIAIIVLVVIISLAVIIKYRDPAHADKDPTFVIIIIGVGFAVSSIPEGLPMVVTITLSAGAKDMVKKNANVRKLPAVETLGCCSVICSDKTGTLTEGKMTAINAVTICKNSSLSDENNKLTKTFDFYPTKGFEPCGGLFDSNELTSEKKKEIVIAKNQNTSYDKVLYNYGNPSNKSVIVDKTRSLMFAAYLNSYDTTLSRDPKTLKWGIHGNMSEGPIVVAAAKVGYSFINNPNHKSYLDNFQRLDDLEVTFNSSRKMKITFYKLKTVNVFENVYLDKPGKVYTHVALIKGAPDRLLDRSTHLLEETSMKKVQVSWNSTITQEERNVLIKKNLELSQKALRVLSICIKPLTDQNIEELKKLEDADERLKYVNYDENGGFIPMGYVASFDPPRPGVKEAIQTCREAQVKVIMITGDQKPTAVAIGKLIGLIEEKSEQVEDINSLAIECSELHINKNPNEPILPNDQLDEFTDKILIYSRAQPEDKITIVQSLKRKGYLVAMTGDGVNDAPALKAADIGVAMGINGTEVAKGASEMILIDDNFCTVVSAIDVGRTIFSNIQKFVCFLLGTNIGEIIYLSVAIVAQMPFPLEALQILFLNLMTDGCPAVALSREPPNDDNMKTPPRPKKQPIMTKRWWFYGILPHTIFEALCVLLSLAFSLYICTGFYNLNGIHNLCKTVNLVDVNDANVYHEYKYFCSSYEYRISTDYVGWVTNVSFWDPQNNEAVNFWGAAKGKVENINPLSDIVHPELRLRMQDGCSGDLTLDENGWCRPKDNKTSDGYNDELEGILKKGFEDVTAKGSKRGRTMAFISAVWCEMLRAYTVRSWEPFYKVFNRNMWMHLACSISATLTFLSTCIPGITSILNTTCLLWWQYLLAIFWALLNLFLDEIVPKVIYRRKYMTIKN

[28] = tested on: Plasmodium falciparum; experiment: Antiplasmodial activity against multidrug-resistant Plasmodium falciparum Dd2 harboring plasmodium falciparum ATP4 I398F/P990R/D1247Y mutant by SYBR green staining based analysis; format: functional, organism-based
[29] = tested on: HepG2; experiment: Cytotoxicity against human HepG2 cells; format: functional
[30] = tested on: Plasmodium falciparum; experiment: Antiplasmodial activity against Plasmodium falciparum 3D7 infected in RBC assessed as reduction in extracellular parasite growth measured for 8 hrs by Giemsa-staining based microscopic analysis; format: functional; design: scale not given: the % may be the effect or the level left
In short: (§1)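 Giemsa-stained thin smears were read at 8 h and the percentages of extracellular and intracellular parasites counted, compared with untreated parasites at 0 h.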

[31] = tested on: Plasmodium falciparum; experiment: Antimalarial activity against trophozoite stage Plasmodium falciparum 3D7 at 10 times EC50 incubated for 48 hrs by SYBR Green dye based analysis; format: functional, organism-based
[32] = tested on: Plasmodium falciparum; experiment: Antiplasmodial activity against N-(2,6-difluorophenyl)-2-(6-(5-methyl-1,3,4-oxadiazol-2-yl)-1H-indol-1-yl)acetamide-resistant Plasmodium falciparum Dd2 harbouring ATP4 genome with 2.8 fold CNV by SYBR green staining based analysis; format: functional, organism-based
[33] = tested on: Plasmodium falciparum; experiment: Antiplasmodial activity against Plasmodium falciparum 3D7 infected in human […] cells incubated for 72 hrs; format: functional, organism-based; conditions: 3D7, 72 h
[34] = tested on: Plasmodium falciparum; experiment: Antiplasmodial activity against Plasmodium falciparum 3D7 infected in RBC assessed as reduction in parasite growth measured for 8 hrs by Giemsa-staining based microscopic analysis; format: functional, organism-based; in short: as §1
[35] = tested on: Plasmodium falciparum; experiment: Antiplasmodial activity against W454-resistant population 3 Plasmodium falciparum 3D7 harboring Plasmodium falciparum ATP4 L928F mutant by LDH assay; format: functional, organism-based
[36] = tested on: Plasmodium falciparum; experiment: Antiplasmodial activity against W454-resistant population 2 Plasmodium falciparum 3D7 harboring Plasmodium falciparum ATP4 L928F mutant by LDH assay; format: functional, organism-based
[37] = tested on: Plasmodium falciparum; experiment: Antiplasmodial activity against W454-resistant population 1 Plasmodium falciparum 3D7 harboring Plasmodium falciparum ATP4 L928F mutant by LDH assay; format: functional, organism-based
[38] = tested on: Plasmodium falciparum; experiment: Antiplasmodial activity against multidrug-resistant Plasmodium falciparum Dd2 harboring plasmodium falciparum ATP4 G358S mutant by SYBR green staining based analysis; format: functional, organism-based
[39] = target: T2, P-type sodium-transporting ATPase4 (Plasmodium falciparum (isolate 3D7)) (UniProt A0A143ZZK9); experiment: Inhibition of Plasmodium falciparum 3D7 ATP4 assessed as increase in Na+ concentration in parasite cytosol upto 1000 nM measured for 60 mins; format: subcellular
T2 sequence (whole entry): T1 sequence (A0A143ZZK9 whole entry)

[40] = tested on: Plasmodium falciparum; experiment: Antiplasmodial activity against N-(2,6-difluorophenyl)-2-(6-(5-methyl-1,3,4-oxadiazol-2-yl)-1H-indol-1-yl)acetamide-resistant Plasmodium falciparum Dd2 harboring plasmodium falciparum ATP4 D425E mutant by SYBR green staining based analysis; format: functional, organism-based
[41] = tested on: Plasmodium falciparum; experiment: Antiplasmodial activity against N-(2,6-difluorophenyl)-2-(6-(5-methyl-1,3,4-oxadiazol-2-yl)-1H-indol-1-yl)acetamide-resistant Plasmodium falciparum Dd2 harboring plasmodium falciparum ATP4 F156L mutant by SYBR green staining based analysis; format: functional, organism-based
[42] = tested on: Plasmodium falciparum; experiment: Antiplasmodial activity against Plasmodium falciparum 3D7 infected in human […] cells; format: functional, organism-based

In the case of `COc1cc(NC(=O)Cn2ccc3ccc(-c4nnc(C)o4)cc32)cc(OC)c1OC`, the EC50 [1] is reported as 73 nM, the EC50 [2] is reported as 77 nM and the EC50 [3] is reported as 165 nM. For the same compound, the EC50 [4] was 200 nM, the “intrinsic clearance (CLint)” value [5] was 42 µL/min/mg and the logD [6] was 2.7. For the same compound, the Activity [7] was “inactive”, the EC50 [8] was 124 nM and the EC50 [9] was 1500 nM. For the same compound, the CC50 [10] was greater than 40000 nM, the Activity [11] was “inactive” and the “intrinsic clearance (CLint)” value [12] was 8.9 uL/min/10^6 cells. For the same compound, the solubility kinetic [13] was 5.1 µM (≈ 2.15 µg/mL), the Activity [14] was “inactive” and the EC50 [15] was 195 nM. The Activity [16] was “inactive”, the EC50 [17] was 3400 nM and the Activity [18] was “inactive”. The EC50 [19] was 99 nM and the “intrinsic clearance (CLint)” value [20] was 69 µL/min/mg.
`Cc1nnc(-c2ccc3ccn(CC(=O)Nc4ccc(F)cc4F)c3c2)o1` showed an EC50 [21] of 30 nM, an EC50 [4] of 4250 nM and an EC50 [22] of 25 nM. It also gave an EC50 [23] of 16 nM, an EC50 [24] of 30 nM and a CC50 [10] greater than 40000 nM. The EC50 [25] was 28 nM and the EC50 [26] was 142 nM.
In the case of `Cc1nnc(-c2ccc3ccn(CC(=O)Nc4ccccc4Cl)c3c2)o1`, the IC50 [27] is reported as roughly 400 nM, the EC50 [4] is reported as 667 nM and the “intrinsic clearance (CLint)” value [5] is reported as greater than 462 µL/min/mg. The logD [6] was 3.1, the EC50 [28] was 2540 nM and the CC50 [29] was greater than 40000 nM. The Activity [30] was 3.5%, the Activity [31] was “Active” and the EC50 [9] was 3600 nM. For the same compound, the CC50 [10] was greater than 40000 nM, the EC50 [32] was 901 nM and the EC50 [33] was 569 nM. The Activity [34] was “Active”, the EC50 [35] was greater than 10000 nM and the EC50 [36] was greater than 10000 nM. The “intrinsic clearance (CLint)” value [12] was greater than 92 uL/min/10^6 cells, the solubility kinetic [13] was 10.9 µM (≈ 4 µg/mL) and the EC50 [17] was 5000 nM. The EC50 [37] was greater than 10000 nM, the EC50 [38] was 1280 nM and the inhibition [39] was “Active”. The EC50 [40] was 786 nM, the “intrinsic clearance (CLint)” value [20] was 410 µL/min/mg and the EC50 [41] was 1160 nM. For the same compound, the EC50 [42] was 667 nM.
